Assay results reported in ChEMBL document CHEMBL2069171, “Novel monobactams utilizing a siderophore uptake mechanism for the treatment of gram-negative infections” (Bioorg Med Chem Lett, 2012).
Converted amounts (≈) assume the structure as drawn.

Assays:
Pseudomonas aeruginosa [1] = assay: Antibacterial activity against beta-lactam- and quinolone-resistant Pseudomonas aeruginosa 1042-06; format: functional
[2] = Aqueous stability of the compound at pH 6; format: physicochemical; settings: buffer
Pseudomonas aeruginosa [3] = assay: Antibacterial activity against penicillin-resistant, quinolone-sensitive Pseudomonas aeruginosa 1091-05; format: functional
[4] = Fraction unbound in human plasma; format: ADME, cell-free
Klebsiella pneumoniae = assay: Antibacterial activity against Klebsiella pneumoniae; format: functional
Method in brief: (§1)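 MICs determined against an organism panel of drug-susceptible strains and recent MDR clinical isolates. For selected analogs, MIC90 was taken from broader panels as the concentration inhibiting visible growth of 90 percent of strains.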

Escherichia coli = assay: Antibacterial activity against Escherichia coli; format: functional; method in brief: as §1
Pseudomonas aeruginosa [5] = assay: Antibacterial activity against Pseudomonas aeruginosa; format: functional
Method in brief: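 MICs for P. aeruginosa were determined on a drug-susceptible strain, 1091-05 (penicillin-resistant, quinolone-sensitive clinical strain), and a recent MDR clinical isolate, 1042-06. For selected analogs, MIC90 was taken from broader strain panels as the concentration inhibiting visible growth of 90 percent of strains.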

[6] = Total clearance in rat at 1 mg/kg, iv; format: ADME, organism-based; design: dose 1 mg/kg, route intravenous; settings: in vivo
[7] = Fraction unbound in rat plasma; format: ADME, cell-free
Rattus norvegicus = assay: Unbound clearance in rat at 1 mg/kg, iv; format: ADME, organism-based; design: dose 1 mg/kg, route intravenous; settings: in vivo
Acinetobacter baumannii = assay: Antibacterial activity against Acinetobacter baumannii; format: functional; method in brief: as §1
Pseudomonas aeruginosa [8] = assay: Antibacterial activity against penicillin-resistant, quinolone-sensitive Pseudomonas aeruginosa 1091-05 infected in mouse model of pneumonia assessed as reduction of lung colony forming unit counts; format: functional
Method in brief: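 Murine pneumonia model infected with P. aeruginosa 1091-05. ED50, in mg/kg/dose, derived from reductions in lung CFU counts over the course of the study.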

[9] = Fraction unbound in mouse plasma; format: ADME, cell-free
[10] = Clearance in mouse; format: ADME, organism-based; settings: in vivo
[11] = Total clearance in mouse plasma relative to protein binding and blood flow; format: ADME, organism-based

Structure (SMILES)	MIC (Pseudomonas aeruginosa [1]) [µg/mL]	MIC (Pseudomonas aeruginosa [3]) [µg/mL]	MIC90 (Klebsiella pneumoniae) [µg/mL]	MIC90 (Escherichia coli) [µg/mL]	MIC90 (Pseudomonas aeruginosa [5]) [µg/mL]	MIC90 (Acinetobacter baumannii) [µg/mL]	other results
CC(C)(O/N=C(\C(=O)N[C@H]1CN(C(=O)NS(=O)(=O)n2nc(-c3cc(=O)c(O)c[nH]3)n(C[C@@H](O)CO)c2=O)C1=O)c1csc(N)n1)C(=O)O (stereo in doubt)	0.5 (≈ 0.7 µM)						
C[C@H]1[C@H](NC(=O)/C(=N\OC(C)(C)C(=O)O)c2csc(N)n2)C(=O)N1C(=O)NS(=O)(=O)n1nc(-c2cc(=O)c(O)c[nH]2)n(C[C@@H](O)CO)c1=O (stereo in doubt)							Stability [2]: Stable
CC(C)(O/N=C(\C(=O)N[C@@H]1C(=O)N(S(=O)(=O)O)[C@@H]1COC(=O)CNC(=O)c1ccc(O)c(O)c1)c1csc(N)n1)C(=O)O (stereo in doubt)	16 (≈ 24.8 µM)	1 (≈ 1.55 µM)					
CC(C)(O/N=C(\C(=O)N[C@@H]1C(=O)N(S(=O)(=O)O)[C@@H]1COC(=O)CNC(=O)c1cc(=O)c(O)c[nH]1)c1csc(N)n1)C(=O)O (stereo in doubt)	32 (≈ 49.6 µM)	1 (≈ 1.55 µM)					
CC(C)(O/N=C(\C(=O)N[C@@H]1C(=O)N(S(=O)(=O)O)[C@@H]1COC(=O)c1cc(-c2cc(=O)c(O)c[nH]2)no1)c1csc(N)n1)C(=O)O (stereo in doubt)	4 (≈ 6.1 µM)	4 (≈ 6.1 µM)					
CC(C)(O/N=C(\C(=O)N[C@@H]1C(=O)N(S(=O)(=O)O)[C@@H]1COC(=O)CNC(=O)c1cc(=O)c(O)cn1O)c1csc(N)n1)C(=O)O (stereo in doubt)	0.5 (≈ 0.756 µM)	0.125 (≈ 0.189 µM)	32 (≈ 48.4 µM)	1 (≈ 1.51 µM)	2 (≈ 3.02 µM)	> 64	Stability [2]: Stable; fraction unbound [4]: 0.57; clearance [6]: 8.9 mL/min/kg; fraction unbound [7]: 0.36; CL free (Rattus norvegicus): 24.7 mL/min/kg
Nc1nc(/C(=N/OCC(=O)O)C(=O)N[C@@H]2C(=O)N(S(=O)(=O)O)[C@@H]2COC(=O)CNC(=O)c2ccc(O)c(O)c2)cs1 (stereo in doubt)	32 (≈ 51.9 µM)	0.5 (≈ 0.811 µM)					
C[C@@H](O)[C@H]1C(=O)N2C(C(=O)O)=C(S[C@@H]3CN[C@H](C(=O)N(C)C)C3)[C@H](C)[C@H]12 [MEROPENEM]		0.5 (≈ 1.3 µM)	32 (≈ 83.4 µM)	0.06 (≈ 0.156 µM)	> 64	64 (≈ 167 µM)	
CC(C)(O/N=C(\C(=O)N[C@@H]1C(=O)N(S(=O)(=O)O)[C@@H]1COC(=O)c1ccnc(-c2cc(=O)c(O)c[nH]2)n1)c1csc(N)n1)C(=O)O (stereo in doubt)	32 (≈ 48 µM)	8 (≈ 12 µM)					
CC1(C)[C@H](NC(=O)/C(=N\OCc2cc(=O)c(O)cn2O)c2csc(N)n2)C(=O)N1OS(=O)(=O)O (stereo in doubt)	8 (≈ 15.4 µM)	1 (≈ 1.93 µM)	> 64	16 (≈ 30.9 µM)	4 (≈ 7.71 µM)	64 (≈ 123 µM)	
CC(C)(O/N=C(\C(=O)N[C@@H]1C(=O)N(S(=O)(=O)O)[C@@H]1COC(=O)c1csc(-c2cc(=O)c(O)c[nH]2)n1)c1csc(N)n1)C(=O)O (stereo in doubt)	1 (≈ 1.49 µM)	0.5 (≈ 0.744 µM)					
CC(C)(O/N=C(\C(=O)N[C@@H]1C(=O)N(S(=O)(=O)O)[C@@H]1COC(=O)c1cc(-c2cc(=O)c(O)cn2O)no1)c1csc(N)n1)C(=O)O (stereo in doubt)	0.25 (≈ 0.372 µM)	0.25 (≈ 0.372 µM)	2 (≈ 2.98 µM)	0.125 (≈ 0.186 µM)	1 (≈ 1.49 µM)	> 64	fraction unbound [4]: 0.32; clearance [6]: 34.7 mL/min/kg; fraction unbound [7]: 0.24; CL free (Rattus norvegicus): 144.6 mL/min/kg
CC(C)(O/N=C(\C(=O)N[C@@H]1C(=O)N(S(=O)(=O)O)[C@@H]1CNC(=O)c1cc(-c2cc(=O)c(O)cn2O)no1)c1csc(N)n1)C(=O)O (stereo in doubt)	0.125 (≈ 0.186 µM)	0.125 (≈ 0.186 µM)	16 (≈ 23.9 µM)	1 (≈ 1.49 µM)	0.25 (≈ 0.373 µM)	> 64	fraction unbound [4]: 0.46; ED50 (Pseudomonas aeruginosa [8]): 73.6 mg/kg; fraction unbound [9]: 0.65; clearance [6]: 8.1 mL/min/kg; clearance [10]: 34.7 mL/min/kg; fraction unbound [7]: 0.33; CL free (Rattus norvegicus): 24.5 mL/min/kg; clearance [11]: 87 mL/min/kg
